Where two headings read alike, the source gives them in different places.
Assays:
Safety evaluation = type: in vivo, human
Outline: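 Single abdominal s.c. 200 μg dose given fasting on day 1. Monitoring covered adverse events, vital signs, physical examination, fasting venous glucose, blood and urine routine, blood biochemistry and 12-lead ECG. Assessments were at 24, 144, 312 and 720 h post-dose. The safety set comprised all dosed subjects with post-dose safety data.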

[1] = type: in vivo, human; conditions: for AUC0–inf, geometric mean / Cmax, geometric mean / AUC_% Extrap / CL/F / Cmax / T1/2 / Tmax / Vz/F / median Tmax: single 200 μg s.c.; for AUC_% Extrap / CL/F / Cmax / T1/2 / Tmax / Vz/F: mean ± SD
Outline: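 Open-label phase I study in renally impaired and matched normal-function adults (CLcr ≥90 mL/min), with or without T2DM. A single abdominal s.c. injection was given at 08:00, followed by a standard breakfast. […] Parameters came from noncompartmental analysis; log-transformed AUC0–inf ratios to the normal group were given with 90% CI.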

[2] = cited from earlier work
[3] = Mild impairment (n=8), single 200 μg s.c.
[4] = Moderate impairment (n=8), single 200 μg s.c.
[5] = Normal renal function (n=10), single 200 μg s.c.
[6] = all groups (26 subjects), single 200 μg s.c.

## Polyethylene glycol loxenatide [PEX168]
Safety evaluation; [3]
  Treatment-emergent AE: Abdominal discomforts, %: 0%
  Treatment-emergent AE: Acute kidney injury, %: 0%
  Treatment-emergent AE: Anaemia, %: 0%
  Treatment-emergent AE: Bloating, %: 25%
  Treatment-emergent AE: Hiccup, %: 12.5%
  Treatment-emergent AE: Increased white blood cell count, %: 0%
  Treatment-emergent AE: Nausea, %: 50%
  Treatment-emergent AE: Oropharyngeal discomfort, %: 12.5%
  Treatment-emergent AE: Overall AEs, %: 87.5%
  Treatment-emergent AE: Retching, %: 0%
  Treatment-emergent AE: Vomiting, %: 50%
Safety evaluation; [4]
  Treatment-emergent AE: Abdominal discomforts, %: 0%
  Treatment-emergent AE: Acute kidney injury, %: 12.5%
  Treatment-emergent AE: Anaemia, %: 12.5%
  Treatment-emergent AE: Bloating, %: 0%
  Treatment-emergent AE: Hiccup, %: 12.5%
  Treatment-emergent AE: Increased white blood cell count, %: 12.5%
  Treatment-emergent AE: Nausea, %: 62.5%
  Treatment-emergent AE: Oropharyngeal discomfort, %: 0%
  Treatment-emergent AE: Overall AEs, %: 87.5%
  Treatment-emergent AE: Retching, %: 12.5%
  Treatment-emergent AE: Vomiting, %: 50%
Safety evaluation; [5]
  Treatment-emergent AE: Abdominal discomforts, %: 10%
  Treatment-emergent AE: Acute kidney injury, %: 0%
  Treatment-emergent AE: Anaemia, %: 0%
  Treatment-emergent AE: Bloating, %: 50%
  Treatment-emergent AE: Hiccup, %: 0%
  Treatment-emergent AE: Increased white blood cell count, %: 0%
  Treatment-emergent AE: Nausea, %: 20%
  Treatment-emergent AE: Oropharyngeal discomfort, %: 0%
  Treatment-emergent AE: Overall AEs, %: 70%
  Treatment-emergent AE: Retching, %: 0%
  Treatment-emergent AE: Vomiting, %: 0%
Safety evaluation; [6]
  AE: gastrointestinal disorders, subjects: 80.8%
  AE: laboratory tests, subjects: 42.3%
  AE: metabolism and nutrition disorders, subjects: 42.3%
Safety evaluation; all groups, single 200 μg s.c., including nausea, vomiting and bloating
  Treatment-emergent AE: gastrointestinal disorders, subjects: 80.8%
Safety evaluation; single dose of 200 μg, patients with mild-to-moderate renal impairment
  Tolerability: well tolerated
[1]; Mild impairment (n=8)
  AUC0–inf, geometric mean: 16 500 h^*ng/mL
  Cmax, geometric mean: 48.5 ng/mL
[1]; Mild renal impairment, n=8
  AUC_% Extrap: 3.49 ± 1.32%
  CL/F: 0.0136 ± 0.00657 L/h
  Cmax: 54.1 ± 29.7 ng/mL
  T1/2: 117 ± 16.5 h
  Tmax: 123 ± 15.4 h
  Vz/F: 2.28 ± 1.09 L
[1]; Moderate impairment (n = 7)
  AUC0–inf, geometric mean: 29 200 h^*ng/mL
  Cmax, geometric mean: 73.1 ng/mL
[1]; Moderate renal impairment, n=7
  AUC_% Extrap: 6.92 ± 1.75%
  CL/F: 0.00711 ± 0.0022 L/h
  Cmax: 78.1 ± 35.9 ng/mL
  T1/2: 163 ± 14.7 h
  Tmax: 144 ± 33.9 h
  Vz/F: 1.69 ± 0.61 L
[1]; Normal (n = 8)
  AUC0–inf, geometric mean: 14 600 h^*ng/mL
  Cmax, geometric mean: 56.6 ng/mL
[1]; Normal renal function, n=8
  CL/F: 0.0140 ± 0.00298 L/h
  Tmax: 114 ± 45.8 h
  Vz/F: 2.44 ± 0.56 L
[1]; mild impairment group
  median Tmax: 120 h
[1]; mild impairment relative to normal renal function, 90%CI 61.5–119
  Cmax, geometric mean ratio normal vs mild: 85.6%
[1]; mild impairment relative to normal renal function, 90%CI 82.1–156
  AUC0–inf, geometric mean ratio normal vs mild: 113%
[1]; mild renal impairment
  AUC0–inf increase compared to the normal group: 13.1%
  Cmax reduction compared to the normal group: 14.3%
[1]; moderate impairment group
  median Tmax: 144 h
[1]; moderate impairment relative to normal renal function, 90%CI 91.7–182
  Cmax, geometric mean ratio normal vs moderate: 129%
[1]; moderate impairment relative to normal renal function, 90%CI 144–280
  AUC0–inf, geometric mean ratio normal vs moderate: 201%
[1]; moderate renal impairment
  AUC0–inf increase compared to the normal group: 100.7%
  Cmax increase compared to the normal group: 29.1%
[1]; normal group
  median Tmax: 96 h

## exenatide
[2]
  in vivo half-life: 2 to 3 h
